Measured values: ChEMBL document CHEMBL1135816, “6-Aryl-1,4-dihydro-benzo[d][1,3]oxazin- 2-ones: a novel class of potent, selective, and orally active nonsteroidal progesterone receptor antagonists” (J Med Chem, 2002)

Experiments:
Progesterone receptor = molecular target: T1, Progesterone receptor (Homo sapiens, UniProt P06401); assay: Antagonist activity against progesterone receptor (PR) in an assay using PRE-luciferase plasmid co-transfected CV-1 cells; assay type: functional, cell-based
T1 sequence (P06401 whole entry): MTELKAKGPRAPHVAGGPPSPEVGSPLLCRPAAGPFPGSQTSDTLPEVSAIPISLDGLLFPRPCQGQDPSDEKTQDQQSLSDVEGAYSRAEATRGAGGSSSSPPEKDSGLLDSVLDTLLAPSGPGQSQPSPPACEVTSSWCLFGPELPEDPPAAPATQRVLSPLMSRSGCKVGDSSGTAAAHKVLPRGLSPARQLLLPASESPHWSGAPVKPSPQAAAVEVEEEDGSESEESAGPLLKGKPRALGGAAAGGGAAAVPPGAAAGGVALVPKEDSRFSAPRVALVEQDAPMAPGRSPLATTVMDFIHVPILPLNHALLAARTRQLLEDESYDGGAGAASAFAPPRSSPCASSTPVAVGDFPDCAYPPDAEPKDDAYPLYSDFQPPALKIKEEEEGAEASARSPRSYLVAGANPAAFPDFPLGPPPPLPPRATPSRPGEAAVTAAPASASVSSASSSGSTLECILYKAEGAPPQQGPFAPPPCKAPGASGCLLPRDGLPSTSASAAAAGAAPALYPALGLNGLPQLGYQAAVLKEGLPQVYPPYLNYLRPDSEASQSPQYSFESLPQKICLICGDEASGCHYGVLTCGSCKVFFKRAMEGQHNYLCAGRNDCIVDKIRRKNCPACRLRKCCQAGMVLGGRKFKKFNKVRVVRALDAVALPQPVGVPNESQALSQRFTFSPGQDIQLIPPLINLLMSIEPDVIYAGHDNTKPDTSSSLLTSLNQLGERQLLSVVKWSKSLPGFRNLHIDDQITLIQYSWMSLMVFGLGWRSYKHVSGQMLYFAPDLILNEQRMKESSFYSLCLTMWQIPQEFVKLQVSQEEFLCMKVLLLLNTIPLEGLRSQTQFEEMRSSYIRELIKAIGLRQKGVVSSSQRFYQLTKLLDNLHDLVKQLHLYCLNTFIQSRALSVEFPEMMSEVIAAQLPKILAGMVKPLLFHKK
Outline: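 CV-1 cells cotransfected with hPR and PRE-luciferase plasmids, luciferase read-out; IC50 averaged from at least duplicate determinations.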

[1] = molecular target: T2, Mineralocorticoid receptor (Homo sapiens, UniProt P08235); assay: Antagonist activity against the Mineralocorticoid Receptor (MR); assay type: functional
T2 sequence (P08235 whole entry): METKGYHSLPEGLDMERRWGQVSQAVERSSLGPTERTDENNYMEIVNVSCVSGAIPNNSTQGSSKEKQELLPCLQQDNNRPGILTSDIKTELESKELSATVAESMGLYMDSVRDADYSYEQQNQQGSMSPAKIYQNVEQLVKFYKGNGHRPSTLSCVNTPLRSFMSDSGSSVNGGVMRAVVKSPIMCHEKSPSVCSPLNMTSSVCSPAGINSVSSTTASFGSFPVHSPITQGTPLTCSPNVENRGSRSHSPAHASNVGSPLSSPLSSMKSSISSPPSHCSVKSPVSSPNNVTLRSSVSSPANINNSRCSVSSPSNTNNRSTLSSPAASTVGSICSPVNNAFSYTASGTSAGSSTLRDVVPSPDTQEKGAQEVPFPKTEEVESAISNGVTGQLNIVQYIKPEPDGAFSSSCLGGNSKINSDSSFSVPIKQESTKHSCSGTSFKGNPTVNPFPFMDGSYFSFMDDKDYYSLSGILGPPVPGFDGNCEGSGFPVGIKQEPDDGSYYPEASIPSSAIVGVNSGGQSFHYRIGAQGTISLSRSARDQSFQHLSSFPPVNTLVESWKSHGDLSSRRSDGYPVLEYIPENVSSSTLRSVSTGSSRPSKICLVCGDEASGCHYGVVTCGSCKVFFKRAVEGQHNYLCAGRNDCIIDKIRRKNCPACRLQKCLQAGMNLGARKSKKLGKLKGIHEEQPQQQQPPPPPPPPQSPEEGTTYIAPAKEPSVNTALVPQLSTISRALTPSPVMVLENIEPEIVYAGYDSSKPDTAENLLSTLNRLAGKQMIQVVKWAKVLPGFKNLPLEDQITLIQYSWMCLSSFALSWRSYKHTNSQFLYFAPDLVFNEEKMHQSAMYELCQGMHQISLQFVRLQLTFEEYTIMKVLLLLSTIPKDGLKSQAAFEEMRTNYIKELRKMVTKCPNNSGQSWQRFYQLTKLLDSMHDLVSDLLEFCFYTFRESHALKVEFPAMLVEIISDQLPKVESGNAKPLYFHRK

[2] = molecular target: T3, Progesterone receptor (Rattus norvegicus) (UniProt Q63449); assay: Inhibitory activity against progesterone receptor (PR) in ovariectomized mature female rat decidualization model; assay type: functional
T3 sequence (whole entry): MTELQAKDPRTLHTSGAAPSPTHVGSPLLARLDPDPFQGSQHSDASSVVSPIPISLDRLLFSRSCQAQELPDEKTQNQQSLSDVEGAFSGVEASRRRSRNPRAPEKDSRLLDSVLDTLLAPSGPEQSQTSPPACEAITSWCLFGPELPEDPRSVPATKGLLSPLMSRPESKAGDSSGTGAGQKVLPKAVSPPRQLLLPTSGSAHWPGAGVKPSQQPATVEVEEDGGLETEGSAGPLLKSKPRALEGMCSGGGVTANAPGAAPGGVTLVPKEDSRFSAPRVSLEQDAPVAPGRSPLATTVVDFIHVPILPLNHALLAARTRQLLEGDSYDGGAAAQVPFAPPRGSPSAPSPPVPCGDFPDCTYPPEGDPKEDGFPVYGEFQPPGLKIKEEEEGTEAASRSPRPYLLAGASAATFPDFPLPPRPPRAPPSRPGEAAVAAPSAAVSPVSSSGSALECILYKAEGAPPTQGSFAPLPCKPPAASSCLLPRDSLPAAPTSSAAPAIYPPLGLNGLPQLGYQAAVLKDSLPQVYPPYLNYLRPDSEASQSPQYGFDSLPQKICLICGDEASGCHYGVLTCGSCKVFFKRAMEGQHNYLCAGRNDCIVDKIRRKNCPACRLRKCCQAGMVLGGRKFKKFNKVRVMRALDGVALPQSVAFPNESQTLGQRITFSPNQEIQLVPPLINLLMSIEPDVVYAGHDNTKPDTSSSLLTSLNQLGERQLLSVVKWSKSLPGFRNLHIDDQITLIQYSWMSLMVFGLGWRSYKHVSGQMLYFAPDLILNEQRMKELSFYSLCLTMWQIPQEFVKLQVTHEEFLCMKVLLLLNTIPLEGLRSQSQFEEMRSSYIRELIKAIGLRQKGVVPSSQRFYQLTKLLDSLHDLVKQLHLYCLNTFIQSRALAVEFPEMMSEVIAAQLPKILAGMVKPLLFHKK
Outline: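 Ovariectomized mature rats dosed orally for 7 days, with progesterone 5.6 mg/kg SC given alongside; vehicle-only controls. Decidual response (D/C) measured 24 h after the final treatment, seven animals per point. ED50 averaged from at least duplicate determinations.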

Compound | IC50 (Progesterone receptor) [nM] | IC50 [1] [nM] | ED50 [2] [mg/kg]
CC1(C)OC(=O)Nc2ccc(-c3coc(C#N)c3)cc21 | 40.2 | > 10000 | 0.9
CC1(C)OC(=O)Nc2ccc(-c3cc(F)cc(C#N)c3)cc21 | 15.9 | 2370 | 0.3
CC1(C)OC(=O)Nc2ccc(-c3ccc(F)c(Cl)c3)cc21 | – | 2490 | 1
CC1(C)OC(=O)Nc2ccc(-c3csc(C#N)c3)cc21 | 6.7 | 1390 | 1.7
